Assay results pooled from the literature.
Each line is one published result; the experiments were not run side by side.
Organism: Staphylococcus aureus
Effect on: microbial growth

Compound	test	system	setting	MIC
O=C(O)c1cn(C2CC2)c2cc(N3CCNCC3)c(F)cc2c1=O	broth dilution	ATCC25923	16 h	6.25 µM
CN[C@H](CC(C)C)C(=O)N[C@H]1C(=O)N[C@@H](CC(N)=O)C(=O)N[C@H]2C(=O)N[C@H]3C(=O)N[C@H](C(=O)N[C@H](C(=O)O)c4cc(O)cc(O)c4-c4cc3ccc4O)[C@H](O)c3ccc(c(Cl)c3)Oc3cc2cc(c3O[C@@H]2O[C@H](CO)[C@@H](O)[C@H](O)[C@H]2O[C@H]2C[C@](C)(N)[C@H](O)[C@H](C)O2)Oc2ccc(cc2Cl)[C@H]1O	broth dilution	ATCC29213	–	0.67 µM
CCCCCCC#Cc1cncc(-c2nnc(SCc3cc([N+](=O)[O-])cc([N+](=O)[O-])c3)n2CCCN)c1	broth dilution	ATCC29213	–	8 mg/L
Cc1cc(Nc2nnc(-c3n[nH]c4ccc(C)cc34)s2)cc([N+](=O)[O-])c1	–	ATCC29213	–	78 mg/L
CCN1CCC(CCNCc2cc3cc(Br)ccc3nc2SCc2ccccc2)CC1	broth dilution	–	–	32 mg/L
CC1(C)S[C@@H]2[C@H](NC(=O)[C@H](N)c3ccc(O)cc3)C(=O)N2[C@H]1C(=O)O	broth dilution	USA300	–	64 mg/L
CC(=O)NC[C@H]1CN(c2ccc(N3CCOCC3)c(F)c2)C(=O)O1	–	MRSA	–	1 mg/L
CCCCCCCCN=c1ccn(CCCCCCCCCCn2ccc(=NCCCCCCCC)cc2)cc1	–	MSSA	–	0.5 µM
CCCCCCC#Cc1cncc(-c2nnc(SCc3ccc([N+](=O)[O-])o3)n2CCCN)c1	broth dilution	ATCC29213	–	> 64 mg/L
CCCCCCCCCCCC[N+](C)(C)Cc1ccccc1	–	MSSA	–	4 µM
CN[C@H](CC(C)C)C(=O)N[C@H]1C(=O)N[C@@H](CC(N)=O)C(=O)N[C@H]2C(=O)N[C@H]3C(=O)N[C@H](C(=O)N[C@H](C(=O)O)c4cc(O)cc(O)c4-c4cc3ccc4O)[C@H](O)c3ccc(c(Cl)c3)Oc3cc2cc(c3O[C@@H]2O[C@H](CO)[C@@H](O)[C@H](O)[C@H]2O[C@H]2C[C@](C)(N)[C@H](O)[C@H](C)O2)Oc2ccc(cc2Cl)[C@H]1O	broth dilution	USA300	–	1 mg/L
CC1(C)S[C@@H]2[C@H](NC(=O)[C@H](N)c3ccccc3)C(=O)N2[C@H]1C(=O)O	agar dilution	ATCC25923	–	0.5 mg/L
c1ccc(CSc2nc3ccc(-c4ccccc4)cc3cc2CNCCC2CCN(C3CCCC3)CC2)cc1	broth dilution	–	–	8 mg/L
CCC[C@@H]1C[C@@H](C(=O)N[C@@H]([C@H]2O[C@H](SC)[C@H](O)[C@@H](O)[C@H]2O)[C@@H](C)O)N(C)C1	broth dilution	USA300	–	2 mg/L
CN[C@H](CC(C)C)C(=O)N[C@H]1C(=O)N[C@@H](CC(N)=O)C(=O)N[C@H]2C(=O)N[C@H]3C(=O)N[C@H](C(=O)N[C@H](C(=O)O)c4cc(O)cc(O)c4-c4cc3ccc4O)[C@H](O)c3ccc(c(Cl)c3)Oc3cc2cc(c3O[C@@H]2O[C@H](CO)[C@@H](O)[C@H](O)[C@H]2O[C@H]2C[C@](C)(N)[C@H](O)[C@H](C)O2)Oc2ccc(cc2Cl)[C@H]1O	agar dilution	ATCC25923	–	0.5 mg/L
COc1cc2cc(CNCCC3CCN(C4CCCC4)CC3)c(SCc3ccccc3)nc2c(OC)c1OC	broth dilution	–	–	> 128 mg/L
[H]/N=C(/N)N[C@H]1[C@H](O)[C@@H](O)[C@H](O[C@@H]2O[C@@H](C)[C@](O)(C=O)[C@H]2O[C@@H]2O[C@@H](CO)[C@H](O)[C@@H](O)[C@@H]2NC)[C@@H](N/C(N)=N\[H])[C@@H]1O	broth dilution	ATCC6538	–	15 mg/L
CC[C@H]1OC(=O)[C@H](C)[C@@H](O[C@H]2C[C@@](C)(OC)[C@@H](O)[C@H](C)O2)[C@H](C)[C@@H](O[C@@H]2O[C@H](C)C[C@H](N(C)C)[C@H]2O)[C@](C)(O)C[C@@H](C)/C(=N\OCOCCOC)[C@H](C)[C@@H](O)[C@]1(C)O	agar dilution	ATCC43300	–	16 mg/L
Cc1ccc2[nH]nc(-c3nnc(Nc4ccc(Cl)cc4)s3)c2c1	–	ATCC29213	–	44.5 mg/L

Compound	test	system	setting	MIC
CC(=O)OCC1=C(C(=O)O)N2C(=O)[C@@H](NC(=O)Cc3cccs3)[C@H]2SC1	broth dilution	ATCC25923	–	6.25 mg/L
CCCCCCC#Cc1cncc(-c2nnc(SCc3ccc([N+](=O)[O-])cc3)n2CCCN)c1	broth dilution	MRSA	–	8 mg/L
Cc1ccc2[nH]nc(-c3nnc(Nc4ccc(Cl)c(Cl)c4)s3)c2c1	–	ATCC29213	–	97.5 mg/L
[H]/N=C(\N/C(=N/[H])NCCCCCCNC(=N)NC(=N)Nc1ccc(Cl)cc1)Nc1ccc(Cl)cc1	–	MRSA USA300	drug-resistant strain	1 µM
CCCCCCC#Cc1cncc(-c2nnc(SCc3cc([N+](=O)[O-])cc([N+](=O)[O-])c3)n2C2CCNCC2)c1	broth dilution	ATCC29213	–	8 mg/L
CCN1CCC(CCNCc2cc3cc(-c4ccccc4)ccc3nc2SCc2ccccc2)CC1	broth dilution	–	–	4 mg/L
CC(=O)c1ccc2cc(S(=O)(=O)Nc3ccc(Br)cc3)ccc2c1	broth dilution	ATCC25923	–	20000 mg/L
CC[C@H]1OC(=O)[C@H](C)[C@@H](O[C@H]2C[C@@](C)(OC)[C@@H](O)[C@H](C)O2)[C@H](C)[C@@H](O[C@@H]2O[C@H](C)C[C@H](N(C)C)[C@H]2O)[C@](C)(O)C[C@@H](C)C(=O)[C@H](C)[C@@H](O)[C@]1(C)O	broth dilution	USA300	–	> 64 mg/L
COc1c(N2C[C@@H]3CCCN[C@@H]3C2)c(F)cc2c(=O)c(C(=O)O)cn(C3CC3)c12	agar dilution	ATCC43300	–	0.5 mg/L
c1ccc(CSc2nc3ccccc3cc2CNCc2ccc(N3CCCCC3)cc2)cc1	broth dilution	–	–	> 128 mg/L
C=C[C@]1(C)C[C@@H](OC(=O)CS[C@@H]2C[C@H]3CC[C@@H](C2)N3C)[C@]2(C)[C@H](C)CC[C@]3(CCC(=O)[C@H]32)[C@@H](C)[C@@H]1O	agar dilution	ATCC43300	–	0.0625 mg/L
CC[C@H]1OC(=O)[C@H](C)[C@@H](O[C@H]2C[C@@](C)(OC)[C@@H](O)[C@H](C)O2)[C@H](C)[C@@H](O[C@@H]2O[C@H](C)C[C@H](N(C)C)[C@H]2O)[C@](C)(O)C[C@@H](C)CN(C)[C@H](C)[C@@H](O)[C@]1(C)O	broth dilution	ATCCBAA44 BAA44	–	> 64 mg/L
CCCCCCC#Cc1cncc(-c2nnc(SCc3cc([N+](=O)[O-])cc([N+](=O)[O-])c3)n2CCOC2OC(CN)C(O)C2O)c1 (centres unmarked)	broth dilution	MRSA	–	> 64 mg/L
COc1ccc(C=NNC(=O)CSc2nc3c(C)cccc3c(=O)n2-c2ccccc2)cc1OS(C)(=O)=O	broth dilution	–	–	12.5 mg/L
N#CC(C#N)=C1SC(C(=O)c2ccc(Nc3cnccn3)cc2)=NN1c1ccc([N+](=O)[O-])cc1	broth dilution	ATCC25923	–	3.12 mg/L
CC[C@H]1OC(=O)[C@H](C)[C@@H](O[C@H]2C[C@@](C)(OC)[C@@H](O)[C@H](C)O2)[C@H](C)[C@@H](O[C@@H]2O[C@H](C)C[C@H](N(C)C)[C@H]2O)[C@](C)(O)C[C@@H](C)CN(C)[C@H](C)[C@@H](O)[C@]1(C)O	–	ATCC29213	–	< 98 mg/L
Cc1onc(-c2ccccc2)c1C(=O)N[C@@H]1C(=O)N2[C@@H]1SC(C)(C)[C@@H]2C(=O)O	–	ATCC29213 MSSA	drug-resistant strain	0.25 mg/L
Cc1ccc2[nH]nc(-c3nnc(Nc4ccc(Br)cc4)s3)c2c1	–	ATCC29213	–	154 mg/L
CC(=O)C1=NN(c2ccccc2)C(=C(C#N)C(=O)c2ccc(Nc3cnccn3)cc2)S1	broth dilution	ATCC25923	–	50 mg/L
